# Tests used:
# Escherichia coli [1] = assay: In vitro antibacterial activity against Escherichia coli 257; format: functional
# How it was run: (§1)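 Serial 2-fold dilutions in the NCCLS broth microdilution method for aerobic nonfastidious organisms, with an 18-h incubation. The value is reported as the minimum inhibitory concentration (MIC).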
# Streptococcus pyogenes [2] = assay: In vitro antibacterial activity against Streptococcus pyogenes 4; format: functional
# How it was run: (§2)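 Broth macrodilution with serial 2-fold dilutions in cation-supplemented Mueller-Hinton broth containing 10% goat serum. The value is reported as the MIC.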
# Citrobacter freundii = assay: In vitro antibacterial activity against Citrobacter freundii BS 16; format: functional; how it was run: as §1
# Staphylococcus aureus [3] = assay: In vitro antibacterial activity against Staphylococcus aureus 95(MR); format: functional
# How it was run: (§3)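 Staphylococci were tested by the standard agar dilution procedure using serial 2-fold dilutions of agent. The value is reported as the MIC.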
# Enterobacter cloacae [4] = assay: In vitro antibacterial activity against Enterobacter cloacae 5699; format: functional; how it was run: as §1
# Streptococcus pneumoniae [5] = assay: In vitro antibacterial activity against Streptococcus pneumoniae 6301; format: functional; how it was run: as §2
# [6] = molecular target: T1, Penicillin-binding protein 1B (Escherichia coli K-12) (UniProt P02919); assay: Concentration required for 90% inhibition against 90 kDa penicillin-binding protein 1b binding using [14C]-Pen G as the radioligand.
# T1 sequence (whole entry): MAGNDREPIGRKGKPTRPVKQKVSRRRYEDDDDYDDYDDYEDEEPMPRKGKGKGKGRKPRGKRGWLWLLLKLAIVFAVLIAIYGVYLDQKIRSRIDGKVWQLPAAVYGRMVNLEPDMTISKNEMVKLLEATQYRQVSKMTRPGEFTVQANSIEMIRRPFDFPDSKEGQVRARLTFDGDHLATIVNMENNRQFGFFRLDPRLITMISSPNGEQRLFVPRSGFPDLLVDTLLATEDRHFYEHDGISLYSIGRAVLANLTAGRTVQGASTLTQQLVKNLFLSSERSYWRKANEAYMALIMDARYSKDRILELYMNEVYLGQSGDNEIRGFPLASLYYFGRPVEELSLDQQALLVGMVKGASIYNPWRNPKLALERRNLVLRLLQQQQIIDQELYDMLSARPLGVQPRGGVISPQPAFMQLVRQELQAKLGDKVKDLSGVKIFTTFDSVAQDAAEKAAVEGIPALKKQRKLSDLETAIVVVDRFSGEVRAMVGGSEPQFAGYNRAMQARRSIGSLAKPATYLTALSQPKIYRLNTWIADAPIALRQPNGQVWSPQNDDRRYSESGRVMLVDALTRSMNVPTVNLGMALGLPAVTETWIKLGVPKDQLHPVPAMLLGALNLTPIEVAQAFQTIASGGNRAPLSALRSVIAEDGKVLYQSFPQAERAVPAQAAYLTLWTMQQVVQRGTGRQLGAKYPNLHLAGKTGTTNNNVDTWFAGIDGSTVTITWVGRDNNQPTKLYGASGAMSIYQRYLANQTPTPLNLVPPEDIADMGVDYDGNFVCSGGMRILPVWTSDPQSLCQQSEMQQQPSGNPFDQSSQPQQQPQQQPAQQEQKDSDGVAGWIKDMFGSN
# How it was run: (§4)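 Solubilized membranes from sonicated E. coli DC-0 were used. PBP binding was measured as inhibition of [14C]penicillin G binding to each PBP.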
# Escherichia coli [7] = assay: Antibacterial activity against Escherichia coli DC-O; format: functional; how it was run: as §1
# Enterobacter cloacae [8] = assay: In vitro antibacterial activity against Enterobacter cloacae P99; format: functional; how it was run: as §1
# [9] = molecular target: T2, Penicillin-binding protein 1A (Escherichia coli K-12) (UniProt P02918); assay: Concentration required for 90% inhibition against 90 kDa penicillin-binding protein 1a binding using [14C]-Pen G as the radioligand.; how it was run: as §4
# T2 sequence (whole entry): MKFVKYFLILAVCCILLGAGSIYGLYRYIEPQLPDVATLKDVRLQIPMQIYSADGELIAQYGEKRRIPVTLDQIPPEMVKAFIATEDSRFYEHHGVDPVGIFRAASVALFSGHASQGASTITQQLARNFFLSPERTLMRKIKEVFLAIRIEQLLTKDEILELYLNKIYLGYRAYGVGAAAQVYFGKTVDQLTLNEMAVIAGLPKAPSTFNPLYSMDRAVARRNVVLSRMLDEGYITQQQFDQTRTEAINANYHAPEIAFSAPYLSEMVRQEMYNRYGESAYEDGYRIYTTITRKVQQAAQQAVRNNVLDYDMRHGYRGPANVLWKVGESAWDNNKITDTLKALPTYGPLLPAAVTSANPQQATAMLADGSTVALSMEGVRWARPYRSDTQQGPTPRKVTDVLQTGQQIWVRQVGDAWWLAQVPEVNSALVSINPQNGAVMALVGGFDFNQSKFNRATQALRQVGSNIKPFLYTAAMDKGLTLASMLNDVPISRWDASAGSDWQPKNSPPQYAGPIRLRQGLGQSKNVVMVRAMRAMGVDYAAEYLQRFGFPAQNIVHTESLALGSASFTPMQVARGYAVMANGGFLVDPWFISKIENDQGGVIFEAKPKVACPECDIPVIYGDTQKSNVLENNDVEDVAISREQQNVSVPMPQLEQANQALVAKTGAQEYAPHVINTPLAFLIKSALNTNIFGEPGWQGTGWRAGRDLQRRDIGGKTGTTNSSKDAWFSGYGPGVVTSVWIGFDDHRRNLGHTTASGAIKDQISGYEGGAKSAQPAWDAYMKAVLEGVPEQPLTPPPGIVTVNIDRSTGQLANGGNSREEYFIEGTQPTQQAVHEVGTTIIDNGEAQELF
# Serratia marcescens [10] = assay: In vitro antibacterial activity against Serratia marcescens SM; format: functional; how it was run: as §1
# Escherichia coli [11] = assay: Concentration required for 90% inhibition against 60 kDa penicillin-binding protein 3 binding using [14C]-Pen G as the radioligand.; how it was run: as §4
# Klebsiella pneumoniae = assay: In vitro antibacterial activity against Klebsiella pneumoniae A; format: functional; how it was run: as §1
# Staphylococcus aureus [12] = assay: In vitro antibacterial activity against Staphylococcus aureus Smith(MS); format: functional; how it was run: as §3
# [13] = molecular target: T3, Peptidoglycan D,D-transpeptidase MrdA (Escherichia coli K-12) (UniProt P0AD65); assay: Concentration required for 90% inhibition against 66 kDa penicillin-binding protein 2 binding using [14C]-Pen G as the radioligand.; how it was run: as §4
# T3 sequence (whole entry): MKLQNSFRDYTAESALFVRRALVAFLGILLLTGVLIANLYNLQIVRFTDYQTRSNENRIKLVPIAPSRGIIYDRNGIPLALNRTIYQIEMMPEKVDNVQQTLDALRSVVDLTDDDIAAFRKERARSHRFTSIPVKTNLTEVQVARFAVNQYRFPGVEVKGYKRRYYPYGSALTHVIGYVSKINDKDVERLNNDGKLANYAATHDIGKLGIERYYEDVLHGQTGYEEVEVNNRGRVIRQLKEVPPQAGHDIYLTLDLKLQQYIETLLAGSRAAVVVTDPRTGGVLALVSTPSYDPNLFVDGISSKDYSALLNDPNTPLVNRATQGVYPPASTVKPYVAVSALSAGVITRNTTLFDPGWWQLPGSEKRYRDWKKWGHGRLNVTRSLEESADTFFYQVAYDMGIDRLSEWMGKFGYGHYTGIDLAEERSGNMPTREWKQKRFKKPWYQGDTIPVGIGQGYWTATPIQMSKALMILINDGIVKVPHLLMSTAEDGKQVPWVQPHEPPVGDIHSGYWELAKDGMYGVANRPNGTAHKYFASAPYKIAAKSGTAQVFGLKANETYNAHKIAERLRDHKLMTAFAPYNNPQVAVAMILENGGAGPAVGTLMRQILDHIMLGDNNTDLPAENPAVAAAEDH
# Pseudomonas aeruginosa [14] = assay: In vitro antibacterial activity against Pseudomonas aeruginosa 5712; format: functional; how it was run: as §1
# Streptococcus pneumoniae [15] = assay: In vivo activity in murine against Streptococcus pneumoniae 6301 infection after sc administration.; format: functional
# How it was run: (§5)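 Mouse protection test in CD1 Swiss albino mice (18–20 g). Mice were infected intraperitoneally with 0.5 mL of a diluted bacterial suspension, then treated within 5 min with one 1.0 mL subcutaneous dose at the dorsal base of the neck. Doses ranged from 0.05 to 250 mg/kg, with six mice per group. ED50 was calculated by the Reed–Muench method.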
# Pseudomonas aeruginosa [16] = assay: In vivo activity in murine against Pseudomonas aeruginosa 5712 infection after sc administration.; format: functional; conditions: Pseudomonas aeruginosa, sc; read-out: ED50
# How it was run: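 Mouse protection test in CD1 Swiss albino mice (18–20 g) infected intraperitoneally with 0.5 mL of diluted P. aeruginosa suspension. Mice received 1.0 mL subcutaneously at the neck base within 5 min of infection and a second treatment 3 h after infection. Doses ranged from 0.05 to 250 mg/kg, with six mice per group. ED50 was calculated by the Reed–Muench method.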
# Escherichia coli [17] = assay: In vivo activity in murine against Escherichia coli 257 infection after sc administration.; format: functional; conditions: Escherichia coli, sc; read-out: ED50; how it was run: as §5
# Streptococcus pyogenes [18] = assay: In vivo activity in murine against Streptococcus pyogenes 4 infection after sc administration.; format: functional; how it was run: as §5
# Serratia marcescens [19] = assay: In vivo activity in murine against Serratia marcescens SM infection after sc administration.; format: functional; how it was run: as §5
SMILES,MIC (Escherichia coli [1]),MIC (Streptococcus pyogenes [2]),MIC (Citrobacter freundii),MIC (Staphylococcus aureus [3]),MIC (Enterobacter cloacae [4]),MIC (Streptococcus pneumoniae [5]),Concentration [6],MIC (Escherichia coli [7]),MIC (Enterobacter cloacae [8]),Concentration [9],MIC (Serratia marcescens [10]),Concentration (Escherichia coli [11]),MIC (Klebsiella pneumoniae),MIC (Staphylococcus aureus [12]),Concentration [13],MIC (Pseudomonas aeruginosa [14]),further results
CO/N=C(\C(=O)N[C@@H]1C(=O)N2C(C(=O)O)=C(COC(=O)c3cn(CCF)c4c(F)c(N5CCN(C)CC5)c(F)cc4c3=O)CS[C@H]12)c1csc(N)n1,0.063 µg/mL,< 0.008 µg/mL,0.25 µg/mL,1 µg/mL,0.25 µg/mL,< 0.008 µg/mL,2 µg/mL,0.12 µg/mL,0.125 µg/mL,0.1 µg/mL,0.125 µg/mL,0.1 µg/mL,0.125 µg/mL,1 µg/mL,100 µg/mL,16 µg/mL,
C[N+]1(CC2=C(C(=O)[O-])N3C(=O)[C@@H](NC=O)[C@H]3SC2)CCN(c2c(F)cc3c(=O)c(C(=O)O)cn(CCF)c3c2F)CC1,2 µg/mL,8 µg/mL,16 µg/mL,1 µg/mL,4 µg/mL,16 µg/mL,,,0.5 µg/mL,,8 µg/mL,,2 µg/mL,4 µg/mL,,128 µg/mL,
CO/N=C(\C(=O)N[C@@H]1C(=O)N2C(C(=O)O)=C(COC(C)=O)CS[C@H]12)c1csc(N)n1 [CEFOTAXIME],0.031 µg/mL,< 0.008 µg/mL,128 µg/mL,128 µg/mL,0.125 µg/mL,0.016 µg/mL,0.5 µg/mL,0.06 µg/mL,64 µg/mL,0.1 µg/mL,0.25 µg/mL,0.1 µg/mL,0.031 µg/mL,1 µg/mL,100 µg/mL,64 µg/mL,ED50 (Streptococcus pneumoniae [15]): 90 mg/kg; ED50 (Pseudomonas aeruginosa [16]): > 250 mg/kg; ED50 (Escherichia coli [17]): 0.37 mg/kg; ED50 (Streptococcus pyogenes [18]): 7 mg/kg; ED50 (Serratia marcescens [19]): > 50 mg/kg
CCn1cc(C(=O)O)c(=O)c2cc(F)c(N3CC[N+](C)(CC4=C(C(=O)[O-])N5C(=O)[C@@H](NC(=O)/C(=N\OC)c6csc(N)n6)[C@H]5SC4)CC3)cc21,0.5 µg/mL,0.125 µg/mL,4 µg/mL,4 µg/mL,1 µg/mL,0.063 µg/mL,,,1 µg/mL,,1 µg/mL,,1 µg/mL,2 µg/mL,,64 µg/mL,
C[N+]1(CC2=C(C(=O)[O-])N3C(=O)[C@@H](NC(=O)COc4ccccc4)[C@H]3SC2)CCN(c2c(F)cc3c(=O)c(C(=O)O)cn(CCF)c3c2F)CC1,0.5 µg/mL,0.063 µg/mL,2 µg/mL,1 µg/mL,0.5 µg/mL,0.25 µg/mL,100 µg/mL,8 µg/mL,0.5 µg/mL,10 µg/mL,2 µg/mL,2 µg/mL,0.5 µg/mL,0.5 µg/mL,> 100 µg/mL,32 µg/mL,
C[N+]1(CC2=C(C(=O)[O-])N3C(=O)[C@@H](NC(=O)COc4ccccc4)[C@H]3SC2)CCN(c2ccccc2)CC1,32 µg/mL,0.031 µg/mL,> 128 µg/mL,128 µg/mL,64 µg/mL,0.125 µg/mL,,,> 128 µg/mL,,> 128 µg/mL,,32 µg/mL,0.063 µg/mL,,> 128 µg/mL,

# — ChEMBL document CHEMBL1125894, “Dual-action cephalosporins: cephalosporin 3'-quaternary ammonium quinolones” (1991)
